# According to ChEMBL document CHEMBL5370680, “Design and Biological Evaluation of Piperazine-Bearing Nitrobenzamide Hypoxia/GDEPT Prodrugs: The Discovery of CP-506” (ACS Med Chem Lett, 2023):
# System: not listed separately
# Assay: Selectivity ratio of IC50 for antiproliferative activity against wild type human NCI-H1299 cells to IC50 for antiproliferative activity against human NCI-H1299 cells expressing AKR1C3
# Format: functional
# Details: time 4 hrs
# How it was run: (§1)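 Ratio of mean IC50 in non-transfected wild-type cells to mean IC50 in the AKR1C3- or NfsA_Ec-transfected line. IC50 is from a 4 h prodrug exposure and 5 days' regrowth.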
row,SMILES,Ratio IC50
1,CCS(=O)(=O)c1cc([N+](=O)[O-])c(C(=O)N2CCN(C(C)C)CC2)cc1N(CCBr)CCBr,0.7

# System: NCI-H1299
# Assay: Antiproliferative activity against human NCI-H1299 cells expressing NfsA of Escherichia coli assessed as cell growth inhibition measured after 4 hrs
# Format: functional
# Details: NCI-H1299, 4 h
# How it was run: (§2)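 Monolayer antiproliferative assay using wild-type cells and isogenic lines transfected with AKR1C3 or E. coli NfsA. Cells exposed to prodrug for 4 h, then regrown for 5 days. IC50 is 50% growth inhibition versus untreated controls. Mean values reported, CV <20%.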
row,SMILES,IC50
1,CCS(=O)(=O)c1cc([N+](=O)[O-])c(C(=O)N2CCN(C(C)C)CC2)cc1N(CCBr)CCBr,0.685 µM

# System: HCT-116
# Assay: Antiproliferative activity against human HCT-116 cells in three-dimensional cell culture multicellular layer expressing NfsA of Escherichia coli assessed as fold change in plating efficiency at 10 uM
# Format: functional
# Details: not given
# How it was run: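 Mixed MCLs of wild-type HCT116 with 3% NfsA_Ec-expressing cells, against 100% wild-type MCLs, exposed to 10 μM prodrug. Clonogenic plating efficiency measured. Fold change is the plating-efficiency ratio between wild-type and transfected MCLs. ≥3 independent experiments.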
row,SMILES,fold change (FC)
1,CCS(=O)(=O)c1cc([N+](=O)[O-])c(C(=O)N2CCN(C(C)C)CC2)cc1N(CCBr)CCBr,351

# System: HCT-116
# Assay: Antiproliferative activity against wild type human HCT-116 cells assessed as cell growth inhibition measured after 4 hrs
# Format: functional, cell-based
# Details: HCT-116, 4 h
# How it was run: as §2
row,SMILES,IC50
1,CCS(=O)(=O)c1cc([N+](=O)[O-])c(C(=O)N2CCN(C(C)C)CC2)cc1N(CCBr)CCBr,65 µM

# System: NCI-H1299
# Assay: Antiproliferative activity against wild type human NCI-H1299 cells assessed as cell growth inhibition measured after 4 hrs
# Format: functional, cell-based
# Details: NCI-H1299, 4 h
# How it was run: as §2
row,SMILES,IC50
1,CCS(=O)(=O)c1cc([N+](=O)[O-])c(C(=O)N2CCN(C(C)C)CC2)cc1N(CCBr)CCBr,49 µM

# System: not listed separately
# Assay: Selectivity ratio of IC50 for antiproliferative activity against wild type human HCT-116 cells to IC50 for antiproliferative activity against human HCT-116 cells expressing NfsA of Escherichia coli
# Format: functional
# Details: time 4 hrs
# How it was run: as §1
row,SMILES,Ratio IC50
1,CCS(=O)(=O)c1cc([N+](=O)[O-])c(C(=O)N2CCN(C(C)C)CC2)cc1N(CCBr)CCBr,131

# System: not listed separately
# Assay: Selectivity ratio of IC50 for antiproliferative activity against wild type human NCI-H1299 cells to IC50 for antiproliferative activity against human NCI-H1299 cells expressing NfsA of Escherichia coli
# Format: functional
# Details: time 4 hrs
# How it was run: as §1
row,SMILES,Ratio IC50
1,CCS(=O)(=O)c1cc([N+](=O)[O-])c(C(=O)N2CCN(C(C)C)CC2)cc1N(CCBr)CCBr,73

# System: not listed separately
# Assay: Octanol/water partition coefficient, log D of the compound at pH 7.4
# Format: physicochemical
# Details: not given
# How it was run: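 Octanol–water partition coefficient by shake-flask method at pH 7.4.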
row,SMILES,logD
1,CCS(=O)(=O)c1cc([N+](=O)[O-])c(C(=O)N2CCN(C(C)C)CC2)cc1N(CCBr)CCBr,2.5

# System: NCI-H1299
# Assay: Antiproliferative activity against human NCI-H1299 cells expressing AKR1C3 assessed as cell growth inhibition measured after 4 hrs
# Format: functional, cell-based
# Details: NCI-H1299, 4 h
# How it was run: as §2
row,SMILES,IC50
1,CCS(=O)(=O)c1cc([N+](=O)[O-])c(C(=O)N2CCN(C(C)C)CC2)cc1N(CCBr)CCBr,67 µM

# System: HCT-116
# Assay: Antiproliferative activity against human HCT-116 cells expressing AKR1C3 assessed as cell growth inhibition measured after 4 hrs
# Format: functional, cell-based
# Details: HCT-116, 4 h
# How it was run: as §2
row,SMILES,IC50
1,CCS(=O)(=O)c1cc([N+](=O)[O-])c(C(=O)N2CCN(C(C)C)CC2)cc1N(CCBr)CCBr,70 µM

# System: not listed separately
# Assay: Selectivity ratio of IC50 for antiproliferative activity against wild type human HCT-116 cells to IC50 for antiproliferative activity against human HCT-116 cells expressing AKR1C3
# Format: functional
# Details: time 4 hrs
# How it was run: as §1
row,SMILES,Ratio IC50
1,CCS(=O)(=O)c1cc([N+](=O)[O-])c(C(=O)N2CCN(C(C)C)CC2)cc1N(CCBr)CCBr,0.9

# System: HCT-116
# Assay: Antiproliferative activity against human HCT-116 cells in three-dimensional cell culture multicellular layer expressing AKR1C3 assessed as fold change in plating efficiency at 10 uM
# Format: functional
# Details: not given
# How it was run: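 100% AKR1C3-expressing HCT116 MCLs, against wild-type HCT116 MCLs, exposed to 10 μM prodrug. Clonogenic plating efficiency measured. Fold change is the plating-efficiency ratio between wild-type and transfected MCLs. ≥3 independent experiments.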
row,SMILES,fold change (FC)
1,CCS(=O)(=O)c1cc([N+](=O)[O-])c(C(=O)N2CCN(C(C)C)CC2)cc1N(CCBr)CCBr,0.9

# System: HCT-116
# Assay: Antiproliferative activity against human HCT-116 cells expressing NfsA of Escherichia coli assessed as cell growth inhibition measured after 4 hrs
# Format: functional
# Details: HCT-116, 4 h
# How it was run: as §2
row,SMILES,IC50
1,CCS(=O)(=O)c1cc([N+](=O)[O-])c(C(=O)N2CCN(C(C)C)CC2)cc1N(CCBr)CCBr,0.496 µM
